Assay results of several laboratories.
Protocols differ between the studies behind these lines.
Target: Sigma intracellular receptor 2 (Tmem97, Rattus norvegicus, UniProt Q5U3Y7)
Observed: ligand displacement
Technique: radioligand
One construct used (Q5U3Y7 1-176): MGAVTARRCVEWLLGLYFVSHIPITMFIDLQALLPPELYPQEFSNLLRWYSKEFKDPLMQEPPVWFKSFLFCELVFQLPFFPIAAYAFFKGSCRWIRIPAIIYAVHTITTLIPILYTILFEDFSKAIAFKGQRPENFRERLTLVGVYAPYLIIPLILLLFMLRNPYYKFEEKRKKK

| SMILES | notes | Ki [nM] |
| --- | --- | --- |
| COc1cc2c(cc1OC)CN(CCCCn1ccc3c(OC)cccc31)CC2 | cell membranes | 7.73 |
| O=C(NCCN1CCCCC1)c1ccc(OCCCF)c(Br)c1 | cell membranes | 28.3 |
| COc1ccc2ccn(CCCCN3Cc4cc(OC)c(OC)cc4C3)c2c1 | cell membranes | 9.46 |
| O=C(NCCN1CCCCC1)c1ccc(O)c(Br)c1 | cell membranes | > 10000 |
| COc1ccc(CCC(C)N2CCc3cc(OC)c(OC)cc3C2)cc1 (stereo not shown) | – | 0.59 |
| COc1cc2c(cc1OC)C(=O)N(CCCCN1C(=O)/C(=N\NC(=S)N(C)C)c3ccccc31)CC2 | cell membranes | > 10000 |
| COc1ccc2c(ccn2CCCCN2CCc3cc(OC)c(OC)cc3C2)c1 | cell membranes | 4.4 |
| O=C(NCCN1CCCCC1)c1cc(Br)ccc1OCCCF | cell membranes | 92.9 |
| COc1cc2c(cc1OC)CN(C(C)CCc1ccc(O)cc1)CC2 (stereo not shown) | – | 4.92 |
| CN(C)C(=S)N/N=C1/C(=O)Nc2ccccc21 | cell membranes | > 10000 |
